PvdQ acylase = P. aeruginosa PvdQ acylase inhibitors, primary screen, biochemical, fluorescence, plate reader and imaging, single point; PvdQ acylase [Pseudomonas aeruginosa LESB58]; purified PvdQ acylase; inhibition, % at 10 µM; hit rate 0.063% among 340,000; AID 488965, 2010; in the data active means inhibition above about 30%, passing the limit was not always enough
VIM-2 inhibitor = VIM-2 metallo-beta-lactamase inhibitors, primary screen, biochemical, epi-absorbance readout, Pseudomonas aeruginosa enzyme. purified VIM-2, nitrocefin hydrolysis, epi-absorbance fluorescence. AID 1527, 2009. inhibition, % at 5.6 µM. hit rate 0.89% among 290,000;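 active means inhibition above the mean of all tested compounds plus 3 SD, cutoff set per screening run, cut at about 7.5% in these data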;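 further: red hydrolysis product quenches plate fluorescence so inhibitors raise well fluorescence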
MIN6 prolif-1 = inducers of MIN6 beta-cell proliferation, primary screen, ATP luminescence, uHTS; MIN6 cells proliferation, ATPlite luminescence, 48 h; cells starved in 0.2% serum; 100% = growth in 10% serum; proliferation, % at 10 µM; hit rate 0.29% among 330,000;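 active means compounds whose signal lies at least 3.5 SD above the mean of all wells on their plate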
IMP-1 inh-1 = IMP-1 metallo-beta-lactamase inhibitors, primary screen, biochemical, epi-absorbance readout, Pseudomonas aeruginosa enzyme | hit rate 0.45% among 290,000 | metallo-beta-lactamase IMP-1 (Pseudomonas aeruginosa) | inhibition, % at 5.6 µM | purified IMP-1, nitrocefin hydrolysis, epi-absorbance fluorescence;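 active means inhibition above the mean plus 3 SD of all compounds in the same screening run, cut at about 4.5% in these data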
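Test system: recombinant IMP-1 enzyme, purified / Medium: HEPES buffer pH 7.1 with ZnSO4 and Brij 35 / Doses: single dose, 5.6 µM / Times: 25 °C, 15 min preincubation, 25 min reaction / Detection: Epi-absorbance via hydrolysed-nitrocefin quenching of white-plate fluorescence, 480/530 nm, EDTA stop / Evaluation: percent inhibition from optical density relative to buffer-blank wells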
ATG4B inhibitor = ATG4B protease inhibitors, primary screen, biochemical, fluorescence, uHTS; ATG4B cleavage of LC3-PLA2, NBD-HPC fluorescence, 1 h; inhibition, % at 8.33 µM; hit rate 0.51% among 340,000; AID 504462, 2011; in the data active means inhibition above about 40%
Target sequence (Q9Y4P1 whole entry, looked up): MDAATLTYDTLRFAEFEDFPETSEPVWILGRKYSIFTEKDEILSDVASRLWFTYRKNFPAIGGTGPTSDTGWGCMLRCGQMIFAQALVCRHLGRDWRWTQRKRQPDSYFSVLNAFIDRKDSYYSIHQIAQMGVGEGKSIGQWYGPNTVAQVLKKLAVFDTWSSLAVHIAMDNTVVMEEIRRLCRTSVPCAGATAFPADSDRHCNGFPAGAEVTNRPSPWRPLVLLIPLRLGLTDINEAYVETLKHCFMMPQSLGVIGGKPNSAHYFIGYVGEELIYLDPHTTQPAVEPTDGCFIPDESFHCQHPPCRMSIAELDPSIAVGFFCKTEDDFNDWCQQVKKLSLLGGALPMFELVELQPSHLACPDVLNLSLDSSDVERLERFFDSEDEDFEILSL
HKDC1 inhibitor = HKDC1 hexokinase inhibitors, primary screen, biochemical, fluorescence, uHTS; recombinant HKDC1, G6PDH/diaphorase resazurin coupled fluorescence; inhibition, % at 20 µM; hit rate 0.16% among 340,000;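 active means inhibition above about 35% when tested at 20 µM, limit read from the data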
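Assay system: in-house recombinant HK5 (HKDC1) enzyme. Input: HKDC1 at 5 µg/mL. Medium: Tris pH 8.0 buffer with MgCl2, Tween-20, BSA, BME. Dosing: single 20 µM dose. Schedule: 90 min reaction incubation at room temperature, dark. Signal: resazurin-to-resorufin fluorescence via G6PDH and diaphorase coupling, 525/613 nm. Controls: DMSO-enzyme wells negative, buffer-substituted wells positive.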
IMP-1 inh-2 = IMP-1 metallo-beta-lactamase inhibitors, confirmation, selectivity assay for selective VIM-2 inhibitor project, biochemical, epi-absorbance readout, triplicate. shares compounds with VIM-2 inhibitor. purified IMP-1, nitrocefin hydrolysis, epi-absorbance fluorescence. AID 1856, 2009. 1,300 tested, under 10 active. inhibition, % at 5.6 µM; call rule not given here
VIM-2 FRET inh = VIM-2 inhibitors in FRET format, confirmation, artefact control for selective VIM-2 inhibitor project, biochemical, epi-absorbance artifact exclusion | shares compounds with VIM-2 inhibitor | purified VIM-2, CCF2 FRET substrate hydrolysis | inhibition, % at 5.6 µM | hit rate 23% among 1,300 | AID 1857, 2009;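 active means inhibition above the mean of all tested compounds plus 3 SD, cut at about 19% in these data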
TEM-1 counter = TEM-1 serine beta-lactamase inhibitors, counter-screen for VIM-2 inhibitor project, biochemical, epi-absorbance, HTS. shares compounds with VIM-2 inhibitor. Purified TEM-1, nitrocefin hydrolysis, epi-absorbance fluorescence. inhibition, % at 5.6 µM. hit rate 3% among 1,300. AID 1866, 2009;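 active means inhibition above that campaign's mean inhibition plus 3 SD, cut at about 0.46% in these data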
Target sequence (P62593 whole entry, looked up): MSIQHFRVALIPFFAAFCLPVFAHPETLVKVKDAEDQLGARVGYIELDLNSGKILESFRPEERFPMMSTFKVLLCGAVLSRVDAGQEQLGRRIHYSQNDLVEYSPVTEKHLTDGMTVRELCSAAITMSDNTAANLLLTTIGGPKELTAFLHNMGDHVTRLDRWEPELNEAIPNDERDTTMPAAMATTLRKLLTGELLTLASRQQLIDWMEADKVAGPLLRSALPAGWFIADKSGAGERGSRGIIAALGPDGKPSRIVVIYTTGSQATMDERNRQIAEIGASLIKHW
VIM-2 confirm 2 = VIM-2 metallo-beta-lactamase inhibitors, confirmation, biochemical, epi-absorbance, hits shared with IMP-1 screen. shares compounds with VIM-2 inhibitor. purified VIM-2, nitrocefin hydrolysis. inhibition, % at 5.6 µM. hit rate 96% among 1,300. AID 2187, 2009;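 active means inhibition of the VIM-2 beta-lactamase enzyme above about 11% from the earlier first-round screen, limit read from the data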
MIN6 prolif-2 = inducers of beta-cell proliferation in MIN6, confirmation, MIN6 cells, mouse; 920 tested, under 10 active; ATPlite luminescence, 48 h; cells kept in 0.2% serum; scaled between 0.2% and 10% serum; proliferation increase, % at 50 µM; AID 463095, 2010; shares compounds with MIN6 prolif-1;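 active means proliferation increase above 40% at any of the four tested concentrations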
HKDC1 act conf2 = HKDC1 hexokinase activators, confirmation, biochemical, single concentration | shares compounds with HKDC1 inhibitor | recombinant HKDC1, G6PDH/diaphorase resazurin fluorescence; hits give low values | inhibition, % at 20 µM | hit rate 14% among 740;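 active means inhibition at or below a set negative limit, negative inhibition meaning the enzyme was activated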
ATG4B confirm = ATG4B protease inhibitors, retest, confirmation, biochemical, fluorescence, single concentration. ATG4B protease fluorescent substrate cleavage assay. inhibition, % at 8.33 µM. shares compounds with ATG4B inhibitor. hit rate 92% among 320; in the data active means inhibition above about 39%
PLA2 counter = PLA2 enzyme inhibition, counter-screen for ATG4B inhibitor project, biochemical, single concentration, uHTS hits; shares compounds with ATG4B inhibitor; purified PLA2, NBD-C6-HPC fluorescence, 45 min; inhibition, % at 8.33 µM; hit rate 66% among 1,600; AID 588402, 2011; in the data active means inhibition above about 50%
Hits are given with their value. An excerpt weighted towards active compounds, which were near 2% of everything screened.

O=c1c2ccccc2[se]n1-c1ccccc1 was read as PvdQ acylase inactive, VIM-2 inhibitor 27.3, MIN6 prolif-1 inactive, IMP-1 inh-1 inactive, ATG4B inhibitor inactive, HKDC1 inhibitor inactive, IMP-1 inh-2 inactive, VIM-2 FRET inh inactive, TEM-1 counter inactive, VIM-2 confirm 2 41.6 and HKDC1 act conf2 inactive.
Screening Cc1cc(OC(C)C(=O)NCc2ccncc2)c2c3c(c(=O)oc2c1)CCC3 (centres undefined) returned PvdQ acylase inactive, VIM-2 inhibitor 26.4, MIN6 prolif-1 inactive, IMP-1 inh-1 inactive, ATG4B inhibitor inactive, HKDC1 inhibitor inactive, IMP-1 inh-2 inactive, VIM-2 FRET inh inactive, TEM-1 counter inactive and VIM-2 confirm 2 41.7.
`COC(=O)C1=C(c2ccc(F)cc2OCc2ccccc2)C[C@@H]2CC[C@H]1N2C(=O)NC1Cc2ccccc2C1` gave PvdQ acylase inactive, MIN6 prolif-1 inactive, ATG4B inhibitor inactive and HKDC1 inhibitor inactive.
`Cc1cc(OC(C)C(=O)NCC2CCC(C(=O)O)CC2)c2c3c(c(=O)oc2c1)CCC3` (centres undefined) gave PvdQ acylase inactive, VIM-2 inhibitor inactive, MIN6 prolif-1 inactive, IMP-1 inh-1 inactive, ATG4B inhibitor inactive and HKDC1 inhibitor inactive.
For CC1CCCCC1NC1CCN(C)CC1 (centres undefined) the results were PvdQ acylase inactive, VIM-2 inhibitor inactive, MIN6 prolif-1 6.0, IMP-1 inh-1 inactive, ATG4B inhibitor inactive, HKDC1 inhibitor inactive and MIN6 prolif-2 inactive.
N#CC1=C(N)Oc2c(c(=O)sc3ccccc23)C1c1ccncc1 (centres undefined) was read as PvdQ acylase inactive, VIM-2 inhibitor inactive, MIN6 prolif-1 inactive, IMP-1 inh-1 inactive, ATG4B inhibitor inactive, HKDC1 inhibitor inactive and HKDC1 act conf2 inactive.
For COc1ccc(Cl)cc1N=Cc1c(O)n(C)c(=O)n(C)c1=O the results were PvdQ acylase inactive, VIM-2 inhibitor 13.0, MIN6 prolif-1 inactive, IMP-1 inh-1 inactive, ATG4B inhibitor inactive, HKDC1 inhibitor inactive, IMP-1 inh-2 inactive, VIM-2 FRET inh inactive, TEM-1 counter inactive and VIM-2 confirm 2 20.6.
Screening CC(C)N1OC2CC1c1nc3ccccc3n1C2 (centres undefined) returned PvdQ acylase inactive, MIN6 prolif-1 inactive, ATG4B inhibitor inactive and HKDC1 inhibitor inactive.
Screening CC1(C)C[C@H]2C=C(C=O)[C@]3(C=O)C[C@]3(C)[C@H]2C1 returned PvdQ acylase inactive, VIM-2 inhibitor inactive, MIN6 prolif-1 inactive, IMP-1 inh-1 inactive, ATG4B inhibitor inactive and HKDC1 inhibitor inactive.
For O=[N+]([O-])c1ccc(-c2ccccc2)c([As](=O)(O)O)c1 the results were PvdQ acylase inactive, VIM-2 inhibitor 75.8, MIN6 prolif-1 inactive, IMP-1 inh-1 inactive, ATG4B inhibitor inactive, HKDC1 inhibitor inactive, IMP-1 inh-2 inactive, VIM-2 FRET inh 82.5, TEM-1 counter inactive and VIM-2 confirm 2 79.6.
For COC(=O)CC1=C(C(=O)OC)C2(C(=O)Nc3c(C)cccc32)C(C#N)=C(N)O1 (centres undefined) the results were PvdQ acylase inactive, VIM-2 inhibitor inactive, MIN6 prolif-1 inactive, IMP-1 inh-1 inactive, ATG4B inhibitor inactive and HKDC1 inhibitor inactive.
COc1ccc(-c2nc3ccccc3n2OC(=O)N(C)C)cc1 was read as PvdQ acylase inactive, VIM-2 inhibitor inactive, MIN6 prolif-1 inactive, IMP-1 inh-1 inactive, ATG4B inhibitor inactive and HKDC1 inhibitor inactive.
Screening CCC(C)/C=C(C)/C=C/C1=CC2=C(Cl)C(=O)C(C)(OC(C)=O)C(=O)C2=CO1 (centres undefined) returned PvdQ acylase inactive, VIM-2 inhibitor inactive, MIN6 prolif-1 inactive, IMP-1 inh-1 inactive, ATG4B inhibitor inactive and HKDC1 inhibitor inactive.
For Cc1cc(OCC(=O)NCc2ccncc2)c2c3c(c(=O)oc2c1)CCCC3 the results were PvdQ acylase inactive, VIM-2 inhibitor 40.2, MIN6 prolif-1 inactive, IMP-1 inh-1 inactive, ATG4B inhibitor inactive, HKDC1 inhibitor inactive, IMP-1 inh-2 inactive, VIM-2 FRET inh inactive, TEM-1 counter inactive and VIM-2 confirm 2 51.6.
`c1cncc(CNC2CCCCC2)c1` gave PvdQ acylase inactive, VIM-2 inhibitor inactive, MIN6 prolif-1 inactive, IMP-1 inh-1 inactive, ATG4B inhibitor inactive and HKDC1 inhibitor inactive.
`Cc1cc(OC(C)C(=O)NCc2ccncc2)c2c3c(c(=O)oc2c1)CCCC3` (centres undefined) gave PvdQ acylase inactive, VIM-2 inhibitor 26.3, MIN6 prolif-1 inactive, IMP-1 inh-1 inactive, ATG4B inhibitor inactive, HKDC1 inhibitor inactive, IMP-1 inh-2 inactive, VIM-2 FRET inh inactive, TEM-1 counter inactive and VIM-2 confirm 2 31.7.
Screening O=C1C(=O)c2ccccc2-c2ccccc21 returned PvdQ acylase inactive, VIM-2 inhibitor 16.5, MIN6 prolif-1 inactive, IMP-1 inh-1 inactive, ATG4B inhibitor 84.8, HKDC1 inhibitor inactive, IMP-1 inh-2 inactive, VIM-2 FRET inh inactive, TEM-1 counter inactive, VIM-2 confirm 2 18.4, ATG4B confirm inactive and PLA2 counter inactive.
